In test [1] the target is T1, Progesterone receptor (Rattus norvegicus) (UniProt Q63449).
T1 sequence (whole entry): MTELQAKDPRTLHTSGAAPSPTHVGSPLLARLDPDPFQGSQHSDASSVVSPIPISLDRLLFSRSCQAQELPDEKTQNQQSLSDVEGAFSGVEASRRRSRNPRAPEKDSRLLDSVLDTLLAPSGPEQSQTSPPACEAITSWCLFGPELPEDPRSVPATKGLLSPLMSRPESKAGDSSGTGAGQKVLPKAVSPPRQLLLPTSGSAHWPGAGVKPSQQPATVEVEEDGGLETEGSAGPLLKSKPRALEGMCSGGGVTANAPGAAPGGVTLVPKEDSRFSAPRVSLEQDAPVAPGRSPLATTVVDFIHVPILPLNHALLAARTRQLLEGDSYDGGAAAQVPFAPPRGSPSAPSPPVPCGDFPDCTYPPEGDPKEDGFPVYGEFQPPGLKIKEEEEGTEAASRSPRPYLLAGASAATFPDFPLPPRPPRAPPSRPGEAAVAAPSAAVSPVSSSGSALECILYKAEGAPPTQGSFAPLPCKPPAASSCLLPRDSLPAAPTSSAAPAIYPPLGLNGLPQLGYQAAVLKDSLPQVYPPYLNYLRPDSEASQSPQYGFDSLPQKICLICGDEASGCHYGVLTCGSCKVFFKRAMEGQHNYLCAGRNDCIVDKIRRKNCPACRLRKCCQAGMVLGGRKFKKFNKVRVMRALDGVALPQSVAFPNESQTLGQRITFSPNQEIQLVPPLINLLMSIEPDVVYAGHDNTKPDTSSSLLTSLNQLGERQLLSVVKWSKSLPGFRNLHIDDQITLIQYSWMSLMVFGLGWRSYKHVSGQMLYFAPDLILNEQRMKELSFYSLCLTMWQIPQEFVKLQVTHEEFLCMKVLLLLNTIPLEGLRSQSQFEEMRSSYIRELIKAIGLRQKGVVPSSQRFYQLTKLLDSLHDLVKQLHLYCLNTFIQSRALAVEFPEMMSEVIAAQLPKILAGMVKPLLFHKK
Description: Relative binding affinity for progesterone receptor in a competitive radiometric binding assay relative to the affinity of R5020 as tracer. The method, boiled down:
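The R5020 standard is defined as 100%, and binding of other ligands is expressed as a percentage relative to it.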

Test [2] deals with T2, Mineralocorticoid receptor (Rattus norvegicus) (UniProt P22199).
T2 sequence (whole entry): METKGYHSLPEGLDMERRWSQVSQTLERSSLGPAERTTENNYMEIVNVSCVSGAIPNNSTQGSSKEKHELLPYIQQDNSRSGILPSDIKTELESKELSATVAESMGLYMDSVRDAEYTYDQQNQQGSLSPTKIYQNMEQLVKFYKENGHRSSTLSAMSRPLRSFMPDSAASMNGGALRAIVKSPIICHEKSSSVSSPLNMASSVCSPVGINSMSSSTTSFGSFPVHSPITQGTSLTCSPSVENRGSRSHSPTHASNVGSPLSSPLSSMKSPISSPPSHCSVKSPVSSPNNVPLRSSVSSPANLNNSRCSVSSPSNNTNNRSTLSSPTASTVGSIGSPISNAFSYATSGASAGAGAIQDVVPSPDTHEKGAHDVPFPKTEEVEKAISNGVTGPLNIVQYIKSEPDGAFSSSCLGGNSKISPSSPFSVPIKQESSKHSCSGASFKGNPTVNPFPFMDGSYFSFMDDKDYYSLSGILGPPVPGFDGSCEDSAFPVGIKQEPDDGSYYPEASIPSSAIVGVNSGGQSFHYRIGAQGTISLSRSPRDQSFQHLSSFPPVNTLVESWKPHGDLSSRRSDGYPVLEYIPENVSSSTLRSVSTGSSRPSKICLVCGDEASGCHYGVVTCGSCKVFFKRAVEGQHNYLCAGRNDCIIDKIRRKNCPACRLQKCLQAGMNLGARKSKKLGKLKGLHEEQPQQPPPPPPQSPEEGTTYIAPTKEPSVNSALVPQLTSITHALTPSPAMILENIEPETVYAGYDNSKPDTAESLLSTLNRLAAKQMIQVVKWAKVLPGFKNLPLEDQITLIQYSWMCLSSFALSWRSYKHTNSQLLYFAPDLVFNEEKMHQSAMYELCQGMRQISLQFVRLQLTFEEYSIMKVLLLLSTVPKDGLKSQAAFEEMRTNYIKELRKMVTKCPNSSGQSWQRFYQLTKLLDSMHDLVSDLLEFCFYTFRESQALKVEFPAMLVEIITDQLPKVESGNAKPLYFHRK
Description: Relative binding affinity for the rat kidney mineralocorticoid receptor (MR) relative to the affinity of aldosterone as tracer.

With `CC(=O)[C@H]1CC[C@H]2[C@@H]3CCC4=CC(=O)CC[C@]4(C)[C@H]3CC[C@]12C`, the relative binding affinity (RBA) in test [1] is 13.
Regarding `CC(=O)[C@@]12OC(C)(c3ccccc3)O[C@@H]1C[C@H]1[C@@H]3CCC4=CC(=O)CC[C@]4(C)[C@H]3CC[C@@]12C` (stereo in doubt; 16), the results for the relative binding affinity (RBA) in test [1] and in test [2] were 16 and 1.6, respectively.
Compound `CC(=O)[C@@]12OC(C)(c3ccco3)OC1CC1C3CCC4=CC(=O)CC[C@]4(C)C3CC[C@@]12C` (some centres undefined) displayed a relative binding affinity (RBA) in test [1] of 5.5.
In test [1], `CC(=O)[C@@]12OC(C)(c3ccccc3)O[C@@H]1C[C@H]1[C@@H]3CCC4=CC(=O)CC[C@]4(C)[C@H]3CC[C@@]12C` (stereo in doubt; 17) returned a relative binding affinity (RBA) of 1.2.
In turn, `CC(=O)[C@@]12OC(C)(C)O[C@@H]1C[C@H]1[C@@H]3CCC4=CC(=O)CC[C@]4(C)[C@H]3CC[C@@]12C` displayed a relative binding affinity (RBA) in test [1] of 2.
Take `CC(=O)[C@@]12OC(C)(c3c(F)c(F)c(F)c(F)c3F)O[C@@H]1CC1C3CCC4=CC(=O)CC[C@]4(C)C3CC[C@@]12C` (some centres undefined): the relative binding affinity (RBA) in test [1] worked out at 20; in test [2], 0.65.
On to `CC(=O)[C@@]12OC(C)(c3ccc(F)cc3)O[C@@H]1CC1C3CCC4=CC(=O)CC[C@]4(C)C3CC[C@@]12C` (stereo in doubt; 11), for which, in test [1], the relative binding affinity (RBA) is 0.56.
For the compound `CC(=O)[C@@]12OC(C)(c3ccc(C(=O)c4ccccc4)cc3)O[C@@H]1CC1C3CCC4=CC(=O)CC[C@]4(C)C3CC[C@@]12C` (some centres undefined), the relative binding affinity (RBA) is 6.6 in test [1] and less than 0.003 in test [2].
Taken in the same sequence, the figures for `CC(=O)[C@@]12OC(C)(c3c(F)c(F)c(N=[N+]=[N-])c(F)c3F)O[C@@H]1CC1C3CCC4=CC(=O)CC[C@]4(C)C3CC[C@@]12C` (some centres undefined) were 14 and 0.95.
Turning to `CC(=O)[C@@]12OC(C)(c3ccc(N=[N+]=[N-])cc3)O[C@@H]1CC1C3CCC4=CC(=O)CC[C@]4(C)C3CC[C@@]12C` (stereo in doubt; 7), the relative binding affinity (RBA) in test [1] amounted to 0.18.
For the compound `CC(=O)[C@@]12OC(C)(c3ccc(N=[N+]=[N-])cc3)O[C@@H]1CC1C3CCC4=CC(=O)CC[C@]4(C)C3CC[C@@]12C` (stereo in doubt; 6), the relative binding affinity (RBA) in test [1] is 15; in test [2] it was 0.13.
The corresponding values for `CC(=O)[C@@]12OC(C)(c3ccc(N=C=S)cc3)O[C@@H]1CC1C3CCC4=CC(=O)CC[C@]4(C)C3CC[C@@]12C` (some centres undefined) are 1.3 and 0.09.
For `CC(=O)[C@@]12OC(C)(c3ccc(F)cc3)O[C@@H]1CC1C3CCC4=CC(=O)CC[C@]4(C)C3CC[C@@]12C` (stereo in doubt; 10), the relative binding affinity (RBA) in test [1] stood at 53; in test [2] it was 6.
Taken in the same sequence, the figures for `CC(=O)[C@@]12OC(C)(c3ccc(I)cc3)O[C@@H]1CC1C3CCC4=CC(=O)CC[C@]4(C)C3CC[C@@]12C` (some centres undefined) were 25 and 0.13.
Compound `CC(=O)[C@@]12OC(C)(c3ccc(N=[N+]=[N-])c(I)c3)O[C@@H]1CC1C3CCC4=CC(=O)CC[C@]4(C)C3CC[C@@]12C` (some centres undefined) registered a relative binding affinity (RBA) in test [1] of 2.9.
As to `CC(=O)[C@@]12OC(C)(c3ccc(N)cc3)O[C@@H]1CC1C3CCC4=CC(=O)CC[C@]4(C)C3CC[C@@]12C` (some centres undefined), the relative binding affinity (RBA) in test [1] is 0.01.

For the origin of these results see ChEMBL document CHEMBL1127017.
